Data on 7 molecules can be found in ChEMBL document CHEMBL1122945, “Synthesis and antitumor activity of a series of ftorafur analogues: the effect of varying electronegativity at the 1'-position” (J Med Chem, 1985).

Series [1] has as its system P388. As to the kind of experiment: Evaluated for the antitumor activity in the P388 lymphocytic leukemia in female CDF1 mice injected intraperitoneally with 10 E-6 tumor cells dosed for 9 days at 20 mg/kg. Type of series: functional, Mus musculus. To be noted: route intraperitoneal. Put shortly:
(§1)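 P388 leukaemia screen run to NIH protocol in female CDF1 mice (~25 g). 1 × 10^6 cells were given ip on day 0, and compounds were dosed on days 1–9. Six mice per group, with 5-FU and fluorodeoxyuridine as positive internal standards. T/C values were calculated, and T/C above 125% counted as significant activity.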

The test system of series [2] is P388. The series can be described thus: Average days survival of female CDF1 mice bearing lymphocytic leukemia, when 10 E-6 tumor cells were injected intraperitoneally, dosed for 9 days at 20 mg/kg. Type of series: functional, Mus musculus. Particulars: route intraperitoneal. Put shortly: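 P388 lymphocytic leukemia screen per NIH protocol in female CDF1 mice (~25 g), six per group. 1 × 10^6 cells injected ip on day 0. Compound given at 20 mg/kg on days 1–9. Survival of treated mice recorded and T/C calculated, with T/C above 125% taken as significant. 5-FU and fluorodeoxyuridine served as positive internal standards.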

Series [3] can be described thus: Evaluated in vitro for the Cytotoxic activity in the L1210 cell culture screen at 1 uM Maximum cell kill in a 72-h period. The class given is cell-based. To be noted: mouse, L1210 cells; read-out: Inhibition. The procedure, abridged: (§2)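 Compounds were suspended or dissolved in sterile 5 mM phosphate-buffered saline, sonicated 3 min, then serially diluted. L1210 cells were kept in suspension culture in RPMI-1640 with 10% fetal calf serum, penicillin and streptomycin at 37 °C, 98% humidity, 5% CO2. Exponentially growing cells (4 × 10^5 cells/mL) were exposed to compound. Read-out was percent inhibition versus control at maximum cell kill within 72 h, N = 9.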

The nature of series [4]: Evaluated in vitro for the Cytotoxic activity in the L1210 cell culture screen at 10 uM Maximum cell kill in a 72-h period. The class given is cell-based. Particulars: mouse, L1210 cells; read-out: Inhibition. The procedure, abridged:
as §2

A short description of series [5]: Evaluated in vitro for the Cytotoxic activity in the L1210 cell culture screen at 100 uM Maximum cell kill in a 72-h period r. The class given is cell-based. Particulars: mouse, L1210 cells; read-out: Inhibition. Put shortly:
as §2

The nature of series [6]: Evaluated in vitro for the Cytotoxic activity in the L1210 cell culture screen at 100 uM Maximum cell kill in a 72-h period. Type of series: cell-based. To be noted: mouse, L1210 cells; read-out: Inhibition. The procedure, abridged:
as §2

For series [7], the system named is P388. The series can be described thus: Evaluated for the antitumor activity in the P388 lymphocytic leukemia in female CDF1 mice injected intraperitoneally with 10 E-6 tumor cells dosed for 9 days at 20 mg/kg;. Type of series: functional, Mus musculus. To be noted: route intraperitoneal. The procedure, abridged:
as §1

Series [8] relates to P388. The series can be described thus: Evaluated for the antitumor activity in the P388 lymphocytic leukemia in female CDF1 mice injected intraperitoneally with 10 E-6 tumor cells dosed for 9 days at 20 mg/kg; no significant activity. The class given is functional, Mus musculus. Particulars: route intraperitoneal. Put shortly: as §1

Consider `O=c1[nH]c(=O)n([C@H]2C[C@H](O)[C@@H](CO)O2)cc1F` [FLOXURIDINE], for which the T/C with P388 [1] is on record as 149%. This molecule also showed an Average survived in the series on P388 [2] of 15.17 days.

Take `O=c1[nH]c(=O)n(C2CCCO2)cc1F` (configuration not stated) [TEGAFUR]: in series [3], the cytotoxicity at 72 h, 1 µM was 17.2%. Moreover, the cytotoxicity at 72 h, 10 µM in series [4] was determined as 67.5%. Further, in series [5], the cytotoxicity at 72 h, 100 µM stood at 81.8%. Also, the T/C in the series on P388 [1] came to 98%. In addition, the Average survived with P388 [2] turned out to be 10 days.

For `O=C1CCCC1n1cc(F)c(=O)[nH]c1=O` (configuration not stated), the cytotoxicity at 72 h, 1 µM in series [3] amounted to 40%. Besides, the cytotoxicity at 72 h, 10 µM in series [4] was determined as 49.1%. For the same molecule, in series [6], the cytotoxicity at 72 h, 100 µM was 65.5%. Besides, the T/C with P388 [7] is on record as 103%. The molecule also yielded an Average survived in the series with P388 [2] of 10.5 days.

On to `O=c1[nH]c(=O)n(C2CCCS2(=O)=O)cc1F` (configuration not stated), for which the cytotoxicity at 72 h, 1 µM in series [3] is 59.2%. Also, the cytotoxicity at 72 h, 10 µM in series [4] came to 85%. In series [6], the cytotoxicity at 72 h, 100 µM came to 92%. The molecule also gave a T/C in the series on P388 [8] of 119%. Further, the Average survived with P388 [2] came to 12.17 days.

With `O=c1[nH]c(=O)n(C2CCC[S+]2[O-])cc1F` (configuration not stated), in series [3], the cytotoxicity at 72 h, 1 µM amounted to 64.9%. Moreover, the cytotoxicity at 72 h, 10 µM in series [4] was 82.9%. Besides, the cytotoxicity at 72 h, 100 µM in series [6] was 84.5%. In addition, the T/C in the series on P388 [1] worked out at 143%. For the same molecule, the Average survived with P388 [2] came to 14.5 days.

Consider `O=c1[nH]c(=O)n(C2CCCS2)cc1F` (configuration not stated), for which the cytotoxicity at 72 h, 1 µM in series [3] was 16.9%. Further, the cytotoxicity at 72 h, 10 µM in series [4] came out at 52.5%. In series [6], the cytotoxicity at 72 h, 100 µM came to 68.5%. This molecule registered a T/C in the series on P388 [1] of 100%. Besides, the Average survived with P388 [2] stood at 10.17 days.

Regarding `O=c1[nH]cc(F)c(=O)[nH]1` [FLUOROURACIL], the cytotoxicity at 72 h, 1 µM in series [3] turned out to be 79.8%. For the same molecule, in series [4], the cytotoxicity at 72 h, 10 µM came to 81.2%. The cytotoxicity at 72 h, 100 µM in series [6] turned out to be 90.3%. Moreover, the T/C with P388 [1] is on record as 173%. In the series on P388 [2], this molecule registered an Average survived of 17.6 days.
